High-throughput results from PubChem.
Compounds with a hit are over-represented: about 1.9% of the library has one in this group of screens.
RanGTP-Impb inh = inhibitors of RanGTP-importin-beta interaction, primary screen, biochemical, FRET, CFP-Ran, YFP-importin-beta, homogeneous. Ran GTPase (GTP-bound) - importin-beta complex. cell-free CFP-Ran/YFP-importin-beta FRET ratio. inhibition, % (concentration not given with the values). hit rate 1.1% among 300,000. AID 2216, 2009;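 active = more than half of the replicate wells show a fall in the fluorescence ratio signal beyond about 16%, limit read from the data, passing the limit was not always enough; inconclusive = exactly half of the replicate wells pass the set limit; inactive = fewer than half of replicates pass the limit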
Tb hexokinase = Trypanosoma brucei hexokinase 1 inhibitors, primary screen, biochemical, G6PDH-coupled NADH absorbance, MLSCN library. inhibition, % at 10 µM. AID 1430, 2008. hit rate 0.11% among 220,000. recombinant TbHK1, G6PDH-coupled NADH A340. hexokinase 1 [Trypanosoma brucei];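 active = inhibition of 50% or more in the single-dose primary screen; inactive = inhibition below 50%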
Hck Nef HTS = inhibitors of Nef-activated human Hck kinase, primary screen, biochemical, Z-Lyte FRET, 384-well, Hck-YEEI; Recombinant Hck-YEEI plus Nef, Z-Lyte FRET kinase assay; inhibition, % at 20 µM; hit rate 0.68% among 220,000;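 active = Hck-Nef kinase inhibition above about 50%, limit read from the data; inactive = inhibition below that limit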
Target sequence (P08631 whole entry, looked up): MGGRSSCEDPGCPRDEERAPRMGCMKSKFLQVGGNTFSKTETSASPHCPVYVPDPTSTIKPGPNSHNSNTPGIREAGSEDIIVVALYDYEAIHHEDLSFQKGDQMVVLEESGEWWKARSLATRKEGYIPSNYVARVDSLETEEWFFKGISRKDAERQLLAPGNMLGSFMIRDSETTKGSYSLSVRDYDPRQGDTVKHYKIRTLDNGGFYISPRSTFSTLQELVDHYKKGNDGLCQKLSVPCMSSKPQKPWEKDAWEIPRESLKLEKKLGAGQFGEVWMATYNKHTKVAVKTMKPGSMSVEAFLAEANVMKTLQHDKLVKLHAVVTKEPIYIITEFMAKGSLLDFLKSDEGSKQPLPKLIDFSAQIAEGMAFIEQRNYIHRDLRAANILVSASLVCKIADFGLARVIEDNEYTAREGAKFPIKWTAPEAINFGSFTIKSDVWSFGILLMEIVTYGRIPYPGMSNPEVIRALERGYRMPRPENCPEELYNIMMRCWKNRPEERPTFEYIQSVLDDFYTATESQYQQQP
Runt-CBFb FRET = inhibitors of RUNX1 Runt–CBFb binding, primary screen, biochemical, FRET, Cerulean-Runt, Venus-CBFb, uHTS | Cerulean-Runt/Venus-CBFb FRET ratio 530/480, 1 h | inhibition, % at 20 µM | hit rate 0.46% among 220,000;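 active = inhibition over about 50% at 20 µM in the single-dose screen, limit read from the data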
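Assay system: Cerulean-Runt domain / Medium: Tris 50 mM pH 7.5, KCl, K2SO4, 0.01% BSA / Timing: protein complex preformed 1 h, compound exposure 1 h, room temperature, dark / Measured by: FRET, excitation 422 nm, emission at 530 and 480 nm / Evaluation: loss of energy transfer signal / Control set: 5 µM unlabeled CBFb as full-inhibition high control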
Runt-SMMHC FRET = inhibitors of RUNX1 Runt–CBFb-SMMHC binding, primary screen, biochemical, FRET, Cerulean-Runt, Venus-CBFb-SMMHC, uHTS; Runt-related transcription factor 1 (Homo sapiens) + Core-binding factor subunit beta …; Cerulean-Runt/Venus-CBFb-SMMHC FRET ratio 530/480, 1 h; inhibition, % at 20 µM; hit rate 0.74% among 220,000;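 active = mean inhibition across duplicate retests at 20 µM reaching about 50%, limit read from the data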;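 also: inhibitors lower the FRET ratio by blocking Runt binding to CBFb-SMMHC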
RUNX1 CBFb TR = inhibitors of RUNX1 Runt–CBFb binding, biochemical, TR-FRET; shares compounds with Runt-CBFb FRET; TR-FRET RUNX1 Runt domain-CBFb binding; inhibition, % at 20 µM; hit rate 20% among 480; AID 1502, 2009; in the data active = inhibition above about 40%
YIC counter = YIC intramolecular FRET probe signal interference, dose response, counter-screen for RanGTP-importin-beta inhibitor project, biochemical, fluorescence FRET; shares compounds with RanGTP-Impb inh; Purified YIC probe, intramolecular FRET ratio YFP/CFP; IC50, µM; hit rate 40% among 1,000; AID 435026, 2010;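 active = fitted half-maximal inhibitory concentration no more than tenfold above the top dose tested; inconclusive = flat fit with 30 to 70% activity, or poor fit; inactive = half-maximal concentration beyond tenfold above the top dose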
Hck Nef conf = retest of Hck:Nef kinase inhibitor hits, confirmation, biochemical, Z-Lyte FRET, 384-well, p-Tyr peptide counterscreen; calls only at 10 µM; AID 463188, 2010; hit rate 28% among 1,300; shares compounds with Hck Nef HTS; Recombinant Hck-YEEI:Nef, Z-Lyte FRET kinase assay;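 active = average inhibition of at least 50%, with Z-scores no higher than 3 in both the phospho-tyrosine peptide and fluorescence counterscreens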
Numbers stand for hits; - = inactive; ? = inconclusive; . = not tested or not shown; + = active, no number.

SMILES	RanGTP-Impb inh	Tb hexokinase	Hck Nef HTS	Runt-CBFb FRET	Runt-SMMHC FRET	RUNX1 CBFb TR	others
CCn1nc(NC(=O)c2ccccn2)c2cc3cccc(C)c3nc21	38	-	-	60	-	-	YIC counter=0.86
Cc1cccc(C(=O)Nc2ccnc(-c3ccncc3)n2)c1	-	-	-	-	-	.
O=C(NCc1ccco1)c1cccnc1-c1nc2ccccc2s1	-	-	-	50	-	40
O=C(NCCc1ccccc1)C1CCC(CNc2nc(=S)[nH]c3ccccc23)CC1 (stereo not drawn)	-	-	-	-	-	.
CNS(=O)(=O)c1ccc2nc(NC(=O)c3ccc(N4C(=O)CCC4=O)cc3)sc2c1	-	-	-	55	-	-
COc1ccc(C(=O)NCCCn2ccnc2)cc1	-	-	-	-	-	.
COc1ccc(-n2c(N)c(C(=O)NCc3ccco3)c3nc4ccccc4nc32)cc1	37	-	69	51	120	-	Hck Nef conf=-
N#Cc1c(C(F)(F)F)cc(-c2cccs2)nc1SCC(=O)O	-	-	-	-	-	.
CN1CCc2c(sc3c2C(=O)NC(c2cccc(OC(=O)c4cccs4)c2)N3)C1 (stereo not drawn)	140	-	-	51	106	-
N=c1oc2ccc(Br)cc2cc1C(=O)NCc1ccc(F)cc1	-	.	.	.	.	.
CC(C)CN(C(=O)CN1CCN(c2ccccc2F)CC1)c1c(N)n(CC(C)C)c(=O)[nH]c1=O	-	-	-	-	-	.
O=C(NCc1ccco1)c1cccnc1Cl	-	-	-	-	-	.
C[C@@H]1CCCCO[C@H](CN(C)Cc2ccc3c(c2)OCO3)[C@@H](C)CN([C@H](C)CO)C(=O)c2cc(NC(=O)CCCN(C)C)ccc2O1	.	.	.	.	.	.	YIC counter=-
O=C(CSc1nc2ccccc2o1)Nc1nccs1	?	-	-	-	-	.
CCN1CCN(C(=O)c2cc3c(=O)n4ccccc4nc3n2Cc2ccccc2)CC1	.	.	.	-	-	.
Nc1c(C(=O)NCCN2CCOCC2)c2nc3ccccc3nc2n1CCc1ccccc1F	93	-	51	70	61	-	Hck Nef conf=-
COc1ccc(OCCCC(=O)OCC(=O)c2ccc3c(c2)NC(=O)CO3)cc1	-	.	.	.	.	.
CCOC(=O)c1cc2c(=O)n3ccccc3nc2n(CCOC)c1=NC(=O)C(C)(C)C	77	-	101	77	-	-
CN(C)Cc1c(O)ccc2c3c(c(=O)oc12)CCCCC3	20	-	76	70	136	-	YIC counter=22
COc1ccc2c(c1)C=C(CN1CCN(C(C)C)C(CCO)C1)CO2 (stereo not drawn)	-	-	-	-	-	.
O=C(COC(=O)c1ccc(O)cc1)NCc1ccc2c(c1)OCO2	-	-	-	-	-	.
CCCCc1cc(=O)oc2c(CN(CC)CC)c(O)c(Cl)cc12	?	-	155	75	150	-
COCCOC(=O)C1=C(C)NC2=C(C(=O)CC(C)(C)C2)C1c1cccnc1 (stereo not drawn)	-	-	-	50	109	-
Cc1ccc(C)c(/C(O)=C2\C(=O)C(=O)N(Cc3cccnc3)C2c2cccnc2)c1 (stereo not drawn)	-	-	-	-	-	.
Cc1ccc(C(=O)NNc2c3ccccc3nc3ccccc23)cc1	39	-	-	73	-	-	YIC counter=-
SMILES	RanGTP-Impb inh	Tb hexokinase	Hck Nef HTS	Runt-CBFb FRET	Runt-SMMHC FRET	RUNX1 CBFb TR	others
CCC1=[N+](CC(=O)c2ccc(Br)cc2)CCn2c(C)ccc21	-	-	-	-	-	.
CC(C)(C)OC(=O)N1CCC(C(=O)N2CCCCCC2)CC1	-	-	-	-	-	.
CCOC(=O)N/N=C/c1c(F)c(F)c(F)c(F)c1F	.	-	-	50.4	-	-
Cc1ccc(N=Cc2cc3c(cc2O)OC(N)=C(C#N)C3c2ccccc2)cc1 (stereo not drawn)	43	-	-	79	117	-	YIC counter=-
CCC(=O)/C=C1/Sc2ccccc2N1CC	-	-	-	54.7	-	-
CCc1ccc(N(CC(=O)NC(C)C)C(=O)CCC(=O)Nc2nccs2)cc1	-	.	.	.	.	.
CCOCCCNC(=S)NCCNc1nc2c(C)cccc2cc1C#N	21	-	-	68	93	-	YIC counter=32
Oc1ccc2ccccc2c1C=NCc1ccccc1	-	-	-	118.8	-	-
O=C(Oc1cc2oc(=O)c3c(c2cc1Cl)CCCC3)c1cccs1	.	-	78	76	133	-
Cc1sc2ncn(CC(=O)N3CCN(c4ccccn4)CC3)c(=O)c2c1S(=O)(=O)N1CCC(C)CC1	-	.	.	.	.	.
CCOC(=O)c1c(Nc2ccccc2OCCOC)n[nH]c1C	-	-	-	-	-	.
CC1CC(C)CN(C(=O)c2nn(C)c3c2CS(=O)(=O)c2ccccc2-3)C1 (stereo not drawn)	-	.	.	.	.	.
O=C1Cc2ccccc2C(=O)N1Cc1cccc(Cl)c1	-	.	.	.	.	.
COc1ccc(-c2nnc(SCC(=O)NC3CCCC3)n2C)cc1	-	.	.	.	.	.
O=C(NNc1cc(Br)c(O)c(Br)c1)c1ccccc1	-	-	-	78	-	45
CNC(=S)N(Cc1cc2ccc(OC)cc2[nH]c1=O)CC1CCCO1 (stereo not drawn)	-	-	-	63	-	-
CCNc1ccc2c(Cl)cc(=O)oc2c1	36	-	52	55	95	-	Hck Nef conf=-
Cc1nc2ccc(S(=O)(=O)Nc3ccc(-c4nc5cccnc5s4)cc3)cc2s1	21	-	56	74	.	86	YIC counter=39
Cc1ccc(C(C(=O)NCc2ccco2)N(C(=O)Cc2cccs2)c2cccnc2)cc1 (stereo not drawn)	-	-	-	-	-	.
CN1CCc2c(sc3ncn4nc(-c5ccccc5O)nc4c23)C1	.	-	-	56.9	125.1	-
